From ChEMBL document CHEMBL4513216, “Probing the Open Global Health Chemical Diversity Library for Multistage-Active Starting Points for Next-Generation Antimalarials” (ACS Infect Dis, 2020)

Assay: Toxicity liver stage against HepG2, at 10uM
Format: cell-based
Parameters: test concentration 10 uM, cell line HepG2-A16-CD81EGFP
Details: human, HepG2-A16-CD81EGFP cells; read-out: INHIBITION
Outline: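 Uninfected HepG2-A16-CD81EGFP cells, 3 × 10^3 per well, 1536-well, plated on prespotted compound at 10 μM final, parasite-free screening media added to match infected plates; puromycin 10 μM positive, DMSO 0.5% negative; run in parallel with 48 h PbLuc assay at 37 °C, 5% CO2; viability by CellTiter-Glo luminescence, normalized to controls.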

| Compound | cytotoxicity at 10 µM |
| --- | --- |
| CS(=O)(=O)NCc1cc2n(n1)CCCN(Cc1nc3ccccc3[nH]1)C2 | -4.55% |
| O=C(NCC1CC(=O)N(CCc2ccccc2)C1)c1c(F)cccc1F (stereo unspecified) | 9.52% |
| CCn1cc(CN2C[C@@H]3CC[C@H]2CN(C(=O)C2CCC2)C3)cn1 | 3.5% |
| CCN(Cc1ccc2c(c1)OCCO2)C(=O)NCCc1cnn(C)c1 | -3.72% |
| COc1ccc(CCNCc2c(C)nn(C)c2N(C)C)cc1OC | -11.3% |
| O=C(CCc1ccccc1)C1CCCN(C(=O)c2cncc(Cl)c2)C1 (stereo unspecified) | 1.72% |
| O=C(CCSc1ccccc1F)N1CCN(c2cnccn2)CC1 | -51.7% |
| Cc1cccc(-c2noc(CN3CCOC(Cn4cccn4)C3)n2)c1 (stereo unspecified) | -3.07% |
| CCS(=O)(=O)N1CCc2c(CN(C)Cc3ccco3)cncc2C1 | -4.85% |
| CCOc1ccc(CN2CCCC(c3cc4ncccc4[nH]3)C2)cc1 (stereo unspecified) | 1.18% |
| CS(=O)(=O)N1Cc2ccccc2CC2(CCN(Cc3ccccn3)C2)C1 (stereo unspecified) | 4.51% |
| CCc1nc(NC(=O)NCCc2scnc2C)nn1C | 0.102% |
| O=C(NC1CCN(Cc2cccc3c2OCCO3)CC1)c1cccs1 | -4.71% |
| O=C(c1cscn1)N1CCC2(CN(Cc3ccoc3)C2)C1 | 7.2% |
| C[C@]12CCCCN(C(=O)c3ccccn3)[C@H]1CCCC(=O)N2 | -20.1% |
| Nc1nc(CN2CCCCC2Cn2cncn2)nc2ccccc12 (stereo unspecified) | -15.6% |
| Cc1ccc(-c2n[nH]cc2CNCCn2cccn2)o1 | -11.2% |
| CNC(=O)c1cc2c(nc1NC(C)C)CCN(C(=O)NC(C)C)CC2 | -0.0714% |
| CS(=O)(=O)N1CC(c2nc[nH]n2)c2cc(C(=O)NC3CCCC3)ccc21 (stereo unspecified) | -131% |
| Cc1ccc2c(c1)[C@@H](CC(=O)N(C)C)CCO2 | -3.78% |
| CC(C)c1nnc2n1CCN(C(=O)c1cccc(OCC(N)=O)c1)C2 | -4.38% |

| Compound | cytotoxicity at 10 µM |
| --- | --- |
| Cc1cccc2c1nc1n2[C@@H](CNC(=O)c2cncnc2)COC1 | 1.53% |
| COC(C)(C)C(=O)N1Cc2cnc(C(C)(C)C)nc2C1 | -121% |
| Cc1n[nH]c(C)c1CCC(=O)NCC1COc2ccccc2C1 (stereo unspecified) | -40.2% |
| CC(NCc1ccncc1)c1ccc(N2CCN(C)CC2)c(F)c1 (stereo unspecified) | 27.8% |
| CC1CCCN(C(=O)CCc2cccnc2)C1 (stereo unspecified) | -3.4% |
| Cc1cc(NC(=O)C(c2cccc(F)c2)N2CCOCC2)ccn1 (stereo unspecified) | 0.278% |
| Cc1noc([C@@H]2CC[C@@H]3[C@@H](CCN3S(=O)(=O)C3CC3)O2)n1 | -11.6% |
| O=C(c1ccc(Cl)s1)N1CCCn2nc(CN3CC[C@H](F)C3)cc2C1 | -1.44% |
| Cc1oc(-c2nc(C#N)c(N(C)C)o2)cc1S(=O)(=O)N1CCCCCC1 | -13.9% |
| Cc1cc(C)nc(NC(=O)NCCCSc2nncn2C)n1 | 1.74% |
| Cc1cccc(S(=O)(=O)NCC(C)N2CCN(C)CC2)c1Cl (stereo unspecified) | -4.52% |
| CC(C)Cc1noc(CN2CCC(NC(=O)c3cccs3)CC2)n1 | -17.9% |
| Cc1cc(C)c(CNC(=O)N(C)Cc2ccc3c(c2)OCO3)c(=O)[nH]1 | -5.53% |
| CN(CC1CCCCO1)c1nncc(-c2cccc(F)c2)n1 (stereo unspecified) | 8.01% |
| Nc1ncnc2[nH]c(N3CCCCC3)nc12 | -1.43% |
| C[C@@H](CO)NC(=O)c1ccc2nc(NS(C)(=O)=O)sc2c1 | 6.84% |
| CCOC(=O)C1CCN(C(=O)CN2CCCC2Cc2ccccc2)CC1 (stereo unspecified) | 12.7% |
| O=C(c1c[nH]c(=O)[nH]1)N1CCc2ccccc21 | 81.9% |
| CC(C)c1nnc2n1CCN(C(C)c1nnc(-c3cccs3)o1)C2 (stereo unspecified) | 7.8% |
| CN(C)CCOCc1cncc2c1CCN(C1CCOCC1)C2 | 4.62% |
| Cc1ccccc1CN1CCCN(S(=O)(=O)N(C)C2CCCCC2)CC1 | 11.5% |

| Compound | cytotoxicity at 10 µM |
| --- | --- |
| Cc1cnn(C2CN(Cc3nc(-c4ccccc4C)no3)C2)c1 | -10.6% |
| Cc1ccc2cc(C3(O)CCN(C(=O)CSC(C)C)CC3)ccc2n1 | 22% |
| CC1CN(c2ccc(NC(=O)Cn3cccn3)cc2)CCO1 (stereo unspecified) | 3.94% |
| CC(Cc1cnccn1)NC(=O)COc1ccc(F)cc1F (stereo unspecified) | -44.4% |
| CN(C)C(=O)C1CCC2(CCN(Cc3cnn(C)c3)CC2)C1 (stereo unspecified) | 5.01% |
| c1csc(N2CCN(c3ncnc4sccc34)CC2)n1 | 34.6% |
| CC1(C)OC(=O)N(CCOc2ccc(F)cc2)C1=O | -8.68% |
| CC(C)CCOc1ccc(C(C)NC(=O)CSCC(N)=O)cc1 (stereo unspecified) | 10.5% |
| CNc1ccnc(N2CCC(c3nnc(CN4CCCC4)n3C)CC2)n1 | 0.715% |
| CC(C)NC(=O)[C@@]12CCO[C@@H]1CCN(Cc1ccco1)C2 | -3.31% |
| O=C(CC1CC1)N1CCC2(CC1)C(=O)NCCN2Cc1ccccc1 | -3.33% |
| CC(C)N1CC(C(=O)N2CCC(Oc3ccccc3Cl)CC2)CC1=O (stereo unspecified) | -3.21% |
| COc1ccc(C(=O)N2CCN3C(=O)CNC(=O)[C@@H]3C2)cc1 | -7.1% |
| Cc1ncc2c(n1)CCCC2NC(=O)c1ccc(Cn2cccn2)cc1 (stereo unspecified) | -7.55% |
| O=C1CN(CCS(=O)(=O)c2ccc(Cl)cc2)CCN1 | -9.2% |
| CCc1cc(N2CCC3(CCCNC3=O)C2)nc(N2CCOCC2)n1 (stereo unspecified) | -0.28% |
| Cc1cc(N2CCC(NC(=O)CCC3CCCO3)CC2)nc(C)n1 (stereo unspecified) | -8.21% |
| O=C(NCCCN1CCOCC1)c1ccc(-n2ccc3ccccc32)s1 | -3.42% |
| CCS(=O)(=O)N1CCCC(c2nccn2Cc2ccccn2)C1 (stereo unspecified) | -10.5% |
| O=C(CCC(=O)c1cccs1)NC1(C(=O)NCC2CC2)CCCC1 | -10.6% |
| COc1ccccc1C(O)CNC(=O)NCc1cccnc1OC (stereo unspecified) | -4.48% |

| Compound | cytotoxicity at 10 µM |
| --- | --- |
| CC(CCNC(=O)NCCNc1cnccn1)c1ccccc1 (stereo unspecified) | -4.08% |
| Cc1nc2c(c(NCc3ccccc3)n1)CCN(C(=O)NC(C)C)CC2 | 28.7% |
| CC(C)C(=O)NCCNc1nccc(-c2cc(C(=O)O)ccn2)n1 | -24% |
| O=C(CCc1cc(O)no1)N1CCCC(COc2ccc(F)cc2)C1 (stereo unspecified) | 2.47% |
| CCOCC(=O)NCC(CC)(OC)c1ccccc1 (stereo unspecified) | -0.478% |
| Cc1ccc(C(C(=O)NCCN2CCC(CO)CC2)N(C)C)cc1 (stereo unspecified) | -10.2% |
| CCCN1CCC2(CC1)COc1ccccc1S(=O)(=O)N(CC1CC1)C2 | -3.43% |
| Fc1cc(CNCCn2cccn2)ccc1-n1cncn1 | -11.1% |
| CC(C)[C@@H](N)C(=O)NCc1cccnc1N1CCc2ccccc2C1 | 11% |
| Cc1ccc(NC(=O)CS(=O)(=O)NC2CCC(C)CC2)nc1 (stereo unspecified) | -9.24% |
| CC(=O)N1CCCN(c2nccc(-c3cn(C)nc3C)n2)CC1 | 22.3% |
| O=C(NCC1(O)CCOC1)c1ccccc1Cl (stereo unspecified) | -40.3% |
| Cc1ccc(CN2CC[C@H]3CO[C@H](CN(C)Cc4ccco4)[C@H]3C2)s1 | 4.74% |
| CO[C@@H]1CO[C@@]2(CCCN(Cc3nc(C)cs3)C2)C1 | -138% |
| Cc1cc(NS(=O)(=O)c2ccc(Cl)s2)ccc1-n1cccc1C(=O)O | 3.2% |
| c1cc(CNCC2CNc3ccnn3C2)cc(N2CCOCC2)n1 (stereo unspecified) | -5.13% |
| CN(C)C(=O)COCC1CN(C2CCC2)Cc2ncn(C)c21 (stereo unspecified) | 14.1% |
| CN(Cc1cn2c(n1)CN(C(=O)C1CCOCC1)CC2)Cc1ccco1 | -1.46% |
